These results are taken from ChEMBL document CHEMBL4390639, “Design, Synthesis, and Biological Evaluation of Novel Allosteric Protein Disulfide Isomerase Inhibitors” (J Med Chem, 2019).

Structures are written as SMILES. Activity calls are given as the source filed them. No cut-off for these calls is given here.

For test [1], the system named is A 172. Put plainly: Induction of morphological changes in human A172 cells assessed as vesicle formation at 11 uM measured after 48 hrs by Giemsa-staining based microscopic analysis. The class given is functional, cell-based.
For test [2], the system named is U-87 MG. Nature of the test: Up regulation of BAG3 gene expression in human U87MG cells at 16 uM incubated for 4 hrs followed by bromouridine addition during last 30 mins of incubation by TRIzol-reagent based Bru-Seq analysis relative to control. The class given is functional, U-87MG ATCC. The method, boiled down: (§1)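 U87MG cells exposed to compound or DMSO vehicle for 4 h, with 2 mM bromouridine added for the final 30 min. Total RNA isolated with TRIzol; Bru-labelled nascent RNA captured on anti-BrdU antibody-conjugated magnetic beads and sequenced. Transcript abundance expressed as RPKM relative to DMSO. Experiment performed once.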

In test [3] the test system is U-87 MG. Nature of the test: Down regulation of AC010931.3 gene expression in human U87MG cells at 16 uM incubated for 4 hrs followed by bromouridine addition during last 30 mins of incubation by TRIzol-reagent based Bru-Seq analysis relative to control. The class given is functional, U-87MG ATCC.
The subject of test [4] is U-87 MG. Nature of the test: Up regulation of FTH1 gene expression in human U87MG cells at 16 uM incubated for 4 hrs followed by bromouridine addition during last 30 mins of incubation by TRIzol-reagent based Bru-Seq analysis relative to control. The format is functional, U-87MG ATCC. The method, boiled down:
as §1

The test system of test [5] is U-87 MG. Nature of the test: Down regulation of AC022601.1 gene expression in human U87MG cells at 16 uM incubated for 4 hrs followed by bromouridine addition during last 30 mins of incubation by TRIzol-reagent based Bru-Seq analysis relative to control. The format is functional, U-87MG ATCC.
Test [6] has as its system U-87 MG. Nature of the test: Down regulation of RAET1E gene expression in human U87MG cells at 16 uM incubated for 4 hrs followed by bromouridine addition during last 30 mins of incubation by TRIzol-reagent based Bru-Seq analysis relative to control. The class given is functional, U-87MG ATCC. The method, boiled down: as §1
For test [7], the system named is U-87 MG. Nature of the test: Up regulation of HMOX1 gene expression in human U87MG cells at 16 uM incubated for 4 hrs followed by bromouridine addition during last 30 mins of incubation by TRIzol-reagent based Bru-Seq analysis relative to control. The class given is functional, U-87MG ATCC. The method, boiled down: as §1
The test system of test [8] is U-87 MG. Nature of the test: Down regulation of AC007848.1 gene expression in human U87MG cells at 16 uM incubated for 4 hrs followed by bromouridine addition during last 30 mins of incubation by TRIzol-reagent based Bru-Seq analysis relative to control. The class given is functional, U-87MG ATCC.
For test [9], the system named is U-87 MG. Nature of the test: Down regulation of LRRN3 gene expression in human U87MG cells at 16 uM incubated for 4 hrs followed by bromouridine addition during last 30 mins of incubation by TRIzol-reagent based Bru-Seq analysis relative to control. The format is functional, U-87MG ATCC. The method, boiled down: as §1
For test [10], the system named is U-87 MG. Put plainly: Down regulation of E2F1 gene expression in human U87MG cells at 10 uM incubated for 4 hrs followed by bromouridine addition during last 30 mins of incubation by TRIzol-reagent based Bru-Seq analysis. The class given is functional, cell-based. The settings on record: U-87MG ATCC.
In test [11] the test system is U-87 MG. Nature of the test: Up regulation of CTH gene expression in human U87MG cells at 10 uM incubated for 4 hrs followed by bromouridine addition during last 30 mins of incubation by TRIzol-reagent based Bru-Seq analysis relative to control. The format is functional, U-87MG ATCC. The method, boiled down: as §1
Test [12] has as its system U-87 MG. Put plainly: Down regulation of AKAP5 gene expression in human U87MG cells at 10 uM incubated for 4 hrs followed by bromouridine addition during last 30 mins of incubation by TRIzol-reagent based Bru-Seq analysis relative to control. The format is functional, U-87MG ATCC.
Test [13] has as its system U-87 MG. Put plainly: Down regulation of KCTD4 gene expression in human U87MG cells at 10 uM incubated for 4 hrs followed by bromouridine addition during last 30 mins of incubation by TRIzol-reagent based Bru-Seq analysis relative to control. The format is functional, U-87MG ATCC.
The subject of test [14] is U-87 MG. Nature of the test: Up regulation of BAG3 gene expression in human U87MG cells at 10 uM incubated for 4 hrs followed by bromouridine addition during last 30 mins of incubation by TRIzol-reagent based Bru-Seq analysis relative to control. The format is functional, U-87MG ATCC. The method, boiled down:
as §1

Test [15] relates to U-87 MG. Put plainly: Up regulation of SLC7A5 gene expression in human U87MG cells at 10 uM incubated for 4 hrs followed by bromouridine addition during last 30 mins of incubation by TRIzol-reagent based Bru-Seq analysis relative to control. The format is functional, U-87MG ATCC. The method, boiled down:
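U87MG cells treated 4 h with test compound (10 or 16 μM, as per line) or DMSO; 2 mM bromouridine added for final 30 min. Total RNA isolated with TRIzol, Bru-labelled nascent RNA captured with anti-BrdU antibody magnetic beads and sequenced; transcript abundance (RPKM) compared with DMSO control. Single experiment.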

Test [16] has as its system U-87 MG. Put plainly: Up regulation of ADAMTS5 gene expression in human U87MG cells at 10 uM incubated for 4 hrs followed by bromouridine addition during last 30 mins of incubation by TRIzol-reagent based Bru-Seq analysis relative to control. The class given is functional, U-87MG ATCC. The method, boiled down: as §1
Test [17] has as its system U-87 MG. Put plainly: Down regulation of ST8SIA4 gene expression in human U87MG cells at 10 uM incubated for 4 hrs followed by bromouridine addition during last 30 mins of incubation by TRIzol-reagent based Bru-Seq analysis relative to control. The class given is functional, U-87MG ATCC. The method, boiled down: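 Nascent transcription (Bru-seq) in U87MG cells: treatment at 10 μM for 4 h, with 2 mM bromouridine added for the final 30 min. Total RNA isolated with TRIzol; Bru-labelled RNA captured using anti-BrdU antibody on magnetic beads, then sequenced. Transcript traces reported as RPKM compared with DMSO-treated cells. Single experiment.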

Test [18] relates to A 172. Put plainly: Antimigratory activity against human A172 cells at 10 uM measured after 4 hrs by Giemsa staining based transwell migration assay. The class given is functional, cell-based. The method, boiled down: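 A172 cells (1 x 10^5) were treated with compound and seeded into inserts with 8.0 μm PET membrane in serum-free medium. DMEM with 10% FBS was in the lower well; wells without FBS served as control. After 4 h, migrated cells were Giemsa-stained and imaged at 10X, 5 fields per well.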

Test [19] concerns U-87 MG. Nature of the test: Down regulation of HLA-DQB1 gene expression in human U87MG cells at 10 uM incubated for 4 hrs followed by bromouridine addition during last 30 mins of incubation by TRIzol-reagent based Bru-Seq analysis relative to control. The class given is functional, U-87MG ATCC.
Test [20] concerns U-87 MG. Nature of the test: Down regulation of C11orf87 gene expression in human U87MG cells at 10 uM incubated for 4 hrs followed by bromouridine addition during last 30 mins of incubation by TRIzol-reagent based Bru-Seq analysis relative to control. The format is functional, U-87MG ATCC.
In test [21] the test system is U-87 MG. Nature of the test: Cytotoxicity against human U87MG cells assessed as inhibition of cell proliferation at <IC50 treated for 24 hrs, measured after 10 days by colony formation assay relative to control.
Test [22] concerns U-87 MG. Nature of the test: Down regulation of BARD1 gene expression in human U87MG cells at 10 uM incubated for 4 hrs followed by bromouridine addition during last 30 mins of incubation by TRIzol-reagent based Bru-Seq analysis relative to control. The format is functional, U-87MG ATCC.
Test [23] has as its target Protein disulfide-isomerase (Homo sapiens, UniProt P07237). Nature of the test: Binding affinity to recombinant human N-terminal His-tagged PDI expressed in Escherichia coli BL21 (DE3) pLysS by ROX dye based thermal shift assay. The method, boiled down: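 Thermal shift conditions: PDI (0.5 mg/mL, 50 mM Tris, pH 7.0) with ROX dye, heated 25–99 °C at 1 °C/min. […] Kd was fitted from melting-temperature change versus vehicle.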

Sequence of Protein disulfide-isomerase (P07237 whole entry): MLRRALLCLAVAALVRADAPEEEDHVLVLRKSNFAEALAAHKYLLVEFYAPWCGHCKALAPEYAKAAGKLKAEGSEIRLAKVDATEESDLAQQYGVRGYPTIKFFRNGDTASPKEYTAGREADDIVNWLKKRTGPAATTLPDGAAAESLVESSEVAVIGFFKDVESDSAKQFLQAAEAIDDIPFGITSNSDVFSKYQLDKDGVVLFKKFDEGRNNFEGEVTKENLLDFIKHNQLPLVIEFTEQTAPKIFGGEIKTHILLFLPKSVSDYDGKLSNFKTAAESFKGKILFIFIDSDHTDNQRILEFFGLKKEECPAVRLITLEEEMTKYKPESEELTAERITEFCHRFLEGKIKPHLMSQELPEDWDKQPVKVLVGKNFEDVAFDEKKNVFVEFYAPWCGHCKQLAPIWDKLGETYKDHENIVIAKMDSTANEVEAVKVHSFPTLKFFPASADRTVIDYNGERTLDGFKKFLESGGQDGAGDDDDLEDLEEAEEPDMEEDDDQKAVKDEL

Regarding `CCCCCN(CCCCC)S(=O)(=O)c1ccc(C(=O)/C=C/c2cccc(O)c2)cc1`, in the test with A 172 [1], the result was Active.
As for `COC(=O)c1cccc(/C=C/C(=O)c2cccc(O)c2)c1`, the “fold change (FC)” value in the test with U-87 MG [2] is 1.9; in the test with U-87 MG [3] it was 3.2; with U-87 MG [4], 1.9; in the test on U-87 MG [5], 2.7; in the test with U-87 MG [6], 3.4; in the test on U-87 MG [7], 21.6. Besides, the figures for the “fold change (FC)” value with U-87 MG [8] and in the test on U-87 MG [9] were 2.9 and 3.6, respectively.
As to `CCCCCN(CCCCC)S(=O)(=O)c1ccc(C(=O)/C=C/c2cccc(C#N)c2)cc1`, the result with U-87 MG [10] and in the test on A 172 [18] was Active. For the same molecule, the “fold change (FC)” value is 17.7 in the test with U-87 MG [11]; 3.4 in the test with U-87 MG [12]; 2.8 in the test on U-87 MG [13]; 17.1 in the test with U-87 MG [14]; 16.8 in the test on U-87 MG [15]; 9.6 with U-87 MG [16]. Also, the “fold change (FC)” value stood at 3.1 in the test with U-87 MG [17], 2.9 in the test on U-87 MG [19], 2.4 with U-87 MG [20] and 2.3 in the test with U-87 MG [22]. Besides, in the test with U-87 MG [21], the “inhibition (INH)” value is given as greater than 50%.
For the molecule `N#Cc1cccc(/C=C/C(=O)c2ccc(O)cc2)c1`, the Kd in test [23] came out at 9.8 µM.

The term Kd denotes a measure of binding affinity in units of concentration.
